Source: PubChem BioAssay (several laboratories)
WT yeast gro inh: growth inhibition of WT yeast, mitochondrial fusion screen; AID 1362; mitochondrial fusion phenotypic screen, WT strain; inhibition, % at 10 µM; 190,000 tested, 2.1% active; in the data active = inhibition above about 58%; tested in S. cerevisiae
PMI activator: phosphomannose isomerase (human) activation | purified human PMI, coupled resazurin fluorescence, 20 min; hits give high values; 1 = vehicle control, 0 substrate-free wells | P34949 | activation factor at 20 µM | 190,000 tested, 0.005% active;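 active = activation factor of 2 or more at 20 µM, relative to plate controls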
Target sequence (P34949 whole entry, looked up): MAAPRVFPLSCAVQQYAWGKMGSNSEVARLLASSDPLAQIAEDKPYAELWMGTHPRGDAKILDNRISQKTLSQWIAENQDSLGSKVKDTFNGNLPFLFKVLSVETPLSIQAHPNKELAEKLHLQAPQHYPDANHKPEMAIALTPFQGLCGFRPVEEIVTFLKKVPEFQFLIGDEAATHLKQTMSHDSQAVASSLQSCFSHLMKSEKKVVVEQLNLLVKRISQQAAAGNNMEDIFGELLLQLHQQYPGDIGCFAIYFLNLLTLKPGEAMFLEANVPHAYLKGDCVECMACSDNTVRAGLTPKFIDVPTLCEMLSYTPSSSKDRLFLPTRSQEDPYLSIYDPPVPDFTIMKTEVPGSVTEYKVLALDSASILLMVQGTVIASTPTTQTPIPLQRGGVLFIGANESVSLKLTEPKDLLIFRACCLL
PMI act satM6P: increases human PMI activity with near-saturating mannose 6-phosphate; P34949; coupled PMI enzyme assay, resazurin fluorescence, 20 min; hits give high values; 1 = untreated enzyme, 0 = substrate-free blank; activation factor at 20 µM; 190,000 tested, 0.34% active;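 active = activation factor of 2 or more at 20 µM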
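Test system: human phosphomannose isomerase with PGI, G6PDH, diaphorase coupling enzymes; amount: 15 ng/mL PMI; incubation: enzyme reaction with compound 20 min at room temperature; technique: resorufin fluorescence (Ex 544/Em 590 nm) from resazurin via diaphorase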
Lmaj promast: reduces viability of Leishmania major promastigotes. 200,000 tested, 9% active. resazurin fluorescence viability. inhibition, % at 10 µM. AID 1063; in the data active = inhibition above about 50%;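 also: promastigotes grown with compound for 44 hours at 28 °C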
Diaphorase act: counter-screen for diaphorase-based assays: diaphorase activators and chemical reducers. Diaphorase/resazurin coupled assay, resorufin fluorescence, 16 min; hits give high values; 1 = vehicle wells, 0 = NADH-free wells. activation factor at 20 µM. 190,000 tested, 0.005% active. AID 1229;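 active = diaphorase activity raised at least twofold by the compound at 20 µM; inactive = activation factor below 2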
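Assay system: bacterial diaphorase enzyme (C. kluyveri) / Input: enzyme 0.07 U/mL final / Medium: 50 mM HEPES pH 7.4 with 4.542 mM MgCl2, 0.005% Tween 20 / Doses: single compound dose of 20 µM, 1% DMSO final / Incubation: 16 min enzyme reaction, ambient temperature / Signal: fluorescence, excitation 544 nm and emission 590 nm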
Numbers without * were called inactive. An excerpt weighted towards active compounds, which were near 10% of everything screened.

Results for CC(NCC#Cc1ccccc1)C(O)c1ccccc1 (stereo not given) ?
WT yeast gro inh: 5; PMI activator: 1; PMI act satM6P: 1.1; Lmaj promast: 14; Diaphorase act: 1

Results for CSc1ccc(CNC(C)C(O)c2ccccc2)cc1 (stereo not given) ?
WT yeast gro inh: 18; PMI activator: 1; PMI act satM6P: 1; Lmaj promast: 84*; Diaphorase act: 1

Results for CC(ON1CC1(C(F)(F)F)C(F)(F)F)(C(N)=O)C(N)=O (stereo not given) ?
WT yeast gro inh: -2; PMI activator: 1; PMI act satM6P: 1; Lmaj promast: -5; Diaphorase act: 0.9

How did N#CC[N+]1(CCCNP2(=O)C=C(c3ccccc3)OC(c3ccccc3)=C2)CCOCC1 do in these assays?
WT yeast gro inh: 10; PMI activator: 1.1; PMI act satM6P: 1; Lmaj promast: -7; Diaphorase act: 1

What do the screens show for `C=CCN1C(=O)NC(=O)/C(=C/c2ccc(OC)c(CSc3ccccn3)c2)C1=O`?
WT yeast gro inh: -13; PMI activator: 1; PMI act satM6P: 1.2; Lmaj promast: -5; Diaphorase act: 1

How did O=C(c1cccnc1)c1cc2ccccc2[nH]1 do in these assays?
WT yeast gro inh: -9; PMI activator: 1.1; PMI act satM6P: 1.1; Lmaj promast: -4; Diaphorase act: 0.9

What do the screens show for `CC(=O)Nc1ccc(OCCF)cc1`?
WT yeast gro inh: 9; PMI activator: 1; PMI act satM6P: 0.9; Lmaj promast: -8; Diaphorase act: 0.8

Results for CCOC(=O)c1c(NS(=O)(=O)c2ccccc2)n(CCCOC)c2nc3ccccc3nc12 ?
WT yeast gro inh: -4; PMI activator: 1; PMI act satM6P: 0.6; Lmaj promast: 96*; Diaphorase act: 0.8

How did O=C1NC(=O)C2(Cc3ccccc3N3CCOCC32)C(=O)N1c1ccccc1 (stereo not given) do in these assays?
WT yeast gro inh: -61; PMI activator: 0.9; PMI act satM6P: 0.9; Lmaj promast: 92*; Diaphorase act: 0.8

How did CN1OC[C@@H]2COc3ccc4ccccc4c3[C@@H]21 do in these assays?
WT yeast gro inh: 14; PMI activator: 1.1; PMI act satM6P: 1.1; Lmaj promast: -7; Diaphorase act: 1

Results for CCn1c(O)c(C=Nc2ccc(S(N)(=O)=O)cc2)c(=O)[nH]c1=S ?
WT yeast gro inh: -10; PMI activator: 1.4; PMI act satM6P: 1.7; Lmaj promast: 56*; Diaphorase act: 0.8

What do the screens show for `COc1cc(/C=C2\C(=O)NC(=O)N(c3ccccc3)C2=O)cc(OC)c1O`?
WT yeast gro inh: 3; PMI activator: 0.8; PMI act satM6P: 0.9; Lmaj promast: -2; Diaphorase act: 0.7

Results for CCNC(=S)N1CCn2cccc2C1c1cccnc1 (stereo not given) ?
WT yeast gro inh: -2; PMI activator: 1; PMI act satM6P: 0.9; Lmaj promast: 70*; Diaphorase act: 1

Results for [O-][n+]1onc2c1CCC1N(O)CCC21O (stereo not given) ?
WT yeast gro inh: -15; PMI activator: 1.2; PMI act satM6P: 1.3; Lmaj promast: -3; Diaphorase act: 0.9

Results for C=CC[N+]1(C)C2CCC1CC(O)C2 (stereo not given) ?
WT yeast gro inh: -5; PMI activator: 1.1; PMI act satM6P: 1.1; Lmaj promast: -5; Diaphorase act: 1.1

Results for Cc1cc2ccccc2c(=O)n1CC(=O)NCC(=O)N1CCC2(CC1)OCCO2 ?
WT yeast gro inh: -5; PMI activator: 1.2; PMI act satM6P: 1.1; Lmaj promast: 0; Diaphorase act: 1.1

How did COc1cccc(C2CC3C(=O)C=CC2N3Cc2ccccc2)c1 (stereo not given) do in these assays?
WT yeast gro inh: 10; PMI activator: 0.8; PMI act satM6P: 0.4; Lmaj promast: 99*; Diaphorase act: 0.6

How did O=C1NC(=O)N(CCc2ccc(F)cc2)C(=O)/C1=C\C=C\c1ccccc1 do in these assays?
WT yeast gro inh: -11; PMI activator: 1.2; PMI act satM6P: 1.3; Lmaj promast: 100*; Diaphorase act: 0.8

How did OCC1(CO)COC(c2cccnc2)N1 (stereo not given) do in these assays?
WT yeast gro inh: 3; PMI activator: 1; PMI act satM6P: 1; Lmaj promast: -6; Diaphorase act: 0.9

How did Nc1nnc(CCN2CCCCC2)s1 do in these assays?
WT yeast gro inh: -5; PMI activator: 1.1; PMI act satM6P: 1.1; Lmaj promast: -1; Diaphorase act: 1.1

What do the screens show for `OC1(c2ccccc2F)CC2CCC(C1)N2CCN1CCOCC1` (stereo not given)?
WT yeast gro inh: -8; PMI activator: 1; PMI act satM6P: 1; Lmaj promast: 52*; Diaphorase act: 0.9

Results for O=C(NC1CN2CCC1CC2)c1cc(Cl)c([N+](=O)[O-])c2nc[nH]c12 (stereo not given) ?
WT yeast gro inh: -3; PMI activator: 0.9; PMI act satM6P: 0.8; Lmaj promast: 36; Diaphorase act: 0.9

How did CC(C)CN(CC(C)C)C(=O)C1C2c3ccccc3C(c3ccccc32)C1C(=O)O (stereo not given) do in these assays?
WT yeast gro inh: -10; PMI activator: 1.2; PMI act satM6P: 1.2; Lmaj promast: -3; Diaphorase act: 1.1

Results for O=C(N/N=C/c1c(O)n(-c2ccccc2)c(=O)[nH]c1=O)c1ccncc1 ?
WT yeast gro inh: 14; PMI activator: 1; PMI act satM6P: 1; Lmaj promast: 91*; Diaphorase act: 0.7

Results for CCCCCCCCCOc1ccc2[nH]cc(CCN)c2c1 ?
WT yeast gro inh: 97*; PMI activator: 1; PMI act satM6P: 1; Diaphorase act: 3.3*

How did CCOC(=O)c1c(N)n(Cc2ccc(OC)cc2)c2nc3ccccc3nc12 do in these assays?
WT yeast gro inh: -10; PMI activator: 0.9; PMI act satM6P: 0.7; Lmaj promast: 96*; Diaphorase act: 0.8

What do the screens show for `COCCNC(=O)c1c(N)n(CCC(C)C)c2nc3ccccc3nc12`?
WT yeast gro inh: 8; PMI activator: 0.7; PMI act satM6P: 0.7; Lmaj promast: 100*; Diaphorase act: 0.7

Results for Fc1ccc(CNCCc2ccccc2)cc1 ?
WT yeast gro inh: -8; PMI activator: 1; PMI act satM6P: 1.1; Lmaj promast: 0; Diaphorase act: 0.8

Results for CCCCN1C(=O)NC(=O)C2(Cc3c(nc4ccccn4c3=O)N3CCc4ccccc4C32)C1=O (stereo not given) ?
WT yeast gro inh: 21; PMI activator: 0.8; PMI act satM6P: 0.8; Lmaj promast: 89*; Diaphorase act: 0.6

What do the screens show for `CCCCN1C(=O)NC(=O)C2(Cc3c(nc4c(C)cccn4c3=O)N3CCc4ccccc4C32)C1=O` (stereo not given)?
WT yeast gro inh: 72*; PMI activator: 0.8; PMI act satM6P: 0.9; Lmaj promast: 96*; Diaphorase act: 0.6

How did CCN(c1ccc(C(O)(C(=O)OC)C(F)(F)F)cc1)S(=O)(=O)c1ccc(C)cc1 (stereo not given) do in these assays?
WT yeast gro inh: 2; PMI activator: 0.8; PMI act satM6P: 0.8; Lmaj promast: 89*; Diaphorase act: 0.8
